# According to ChEMBL document CHEMBL3616432, “(+)-Dehydroabietylamine derivatives target triple-negative breast cancer” (Eur J Med Chem, 2015):
# Activity calls are given as the source filed them. The rule behind the calls is not given here.
# Assays:
# MDA-MB-231 [1] = assay: Antiproliferative activity against human triple-negative MDA-MB-231 cells at 35 uM after 72 hrs by CellTiter-Glo assay; type: functional, cell-based
# Homo sapiens = species: Homo sapiens; assay: Antiproliferative activity against human ER-positive MA11 cells at 48 uM after 72 hrs by CellTiter-Glo assay; type: functional
# MCF7 [2] = assay: Antiproliferative activity against human ER-positive MCF7 cells at 48 uM after 72 hrs by CellTiter-Glo assay; type: functional, cell-based
# MDA-MB-231 [3] = assay: Cell cycle arrest in human triple-negative MDA-MB-231 cells assessed as accumulation at G0/G1 phase at 30.0 uM after 12 hrs by propidium iodide staining-based flow cytometry (reference value: 48.36%); type: functional
# MDA-MB-231 [4] = assay: Cell cycle arrest in human triple-negative MDA-MB-231 cells assessed as accumulation at G2/M phase at 30.0 uM after 12 hrs by propidium iodide staining-based flow cytometry (reference value: 20.40%); type: functional
# MDA-MB-231 [5] = assay: Cell cycle arrest in human triple-negative MDA-MB-231 cells assessed as accumulation at S phase at 30.0 uM after 12 hrs by propidium iodide staining-based flow cytometry (reference value: 31.23%); type: functional
# MDA-MB-231 [6] = assay: Induction of DNA fragmentation in human triple-negative MDA-MB-231 cells at 30 uM by propidium iodide staining-based flow cytometry; type: functional, cell-based
# MDA-MB-231 [7] = assay: Induction of apoptosis in human triple-negative MDA-MB-231 cells assessed as necrotic cells after 12 hrs by Annexin V-FITC/propidium iodide staining-based flow cytometry (reference value: 0.1%); type: functional
# MDA-MB-231 [8] = assay: Induction of apoptosis in human triple-negative MDA-MB-231 cells assessed as late apoptotic cells after 12 hrs by Annexin V-FITC/propidium iodide staining-based flow cytometry (reference value: 3.7%); type: functional
# MDA-MB-231 [9] = assay: Induction of apoptosis in human triple-negative MDA-MB-231 cells assessed as viable cells after 12 hrs by Annexin V-FITC/propidium iodide staining-based flow cytometry (reference value: 93.1%); type: functional
# MDA-MB-231 [10] = assay: Induction of apoptosis in human triple-negative MDA-MB-231 cells assessed as early apoptotic cells after 12 hrs by Annexin V-FITC/propidium iodide staining-based flow cytometry (reference value: 3.1%); type: functional
# MDA-MB-231 [11] = assay: Induction of apoptosis in human triple-negative MDA-MB-231 cells assessed as increase in cleaved PARP level by western blot analysis; type: functional, cell-based; conditions: TDE = time-dependent effect
# MDA-MB-231 [12] = assay: Induction of apoptosis in human triple-negative MDA-MB-231 cells assessed as increase in DR5 level after 12 hrs by western blot analysis; type: functional, cell-based
# MDA-MB-231 [13] = assay: Induction of apoptosis in human triple-negative MDA-MB-231 cells assessed as increase in cleaved caspase-8 level after 6 to 12 hrs by western blot analysis; type: functional, cell-based
# MDA-MB-231 [14] = assay: Induction of apoptosis in human triple-negative MDA-MB-231 cells assessed as increase in cleaved caspase-9 level after 6 to 12 hrs by western blot analysis; type: functional, cell-based
# MDA-MB-231 [15] = assay: Induction of apoptosis in human triple-negative MDA-MB-231 cells assessed as increase in cleaved caspase-3 level after 6 to 12 hrs by western blot analysis; type: functional, cell-based
# MDA-MB-231 [16] = assay: Induction of apoptosis in human triple-negative MDA-MB-231 cells assessed as decrease in caspase-7 level after 6 to 12 hrs by western blot analysis; type: functional, cell-based
# MDA-MB-231 [17] = assay: Antiproliferative activity against human triple-negative MDA-MB-231 cells after 72 hrs by CellTiter-Glo assay; type: functional, cell-based; conditions: MDA-MB-231, 72 h
# MDA-MB-231 [18] = assay: Antiproliferative activity against human triple-negative MDA-MB-231 cells at 9 uM after 72 hrs by CellTiter-Glo assay; type: functional, cell-based
# MCF7 [19] = assay: Antiproliferative activity against human ER-positive MCF7 cells after 72 hrs by CellTiter-Glo assay; type: functional, cell-based
# [20] = Half life in human microsomes; type: ADME, Microsome
# [21] = Half life in mouse microsomes; type: ADME, Microsome
# [22] = Intrinsic clearance in human microsomes; type: ADME, Microsome
# [23] = Intrinsic clearance in mouse microsomes; type: ADME, Microsome
# [24] = Plasma protein binding in human; type: ADME, cell-free; conditions: read-out: PPB (converted)
# [25] = Plasma protein binding in mouse; type: ADME; conditions: read-out: PPB (converted)
# [26] = Half life in human plasma; type: ADME, cell-free
# Outline: (§1)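 Compound stability incubated in human or mouse plasma; half-life determined, with known drugs as controls.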
# [27] = Half life in mouse plasma; type: ADME, cell-free; outline: as §1
# [28] = Permeability of the compound at pH 7.4 by PAMPA assay; type: physicochemical; conditions: read-out: permeability
# [29] = Apparent permeability from apical to basolateral side in human Caco2 cells; type: ADME, cell-based; conditions: Caco-2
# [30] = Apparent permeability from basolateral to apical side in human Caco2 cells; type: ADME, cell-based; conditions: Caco-2
# [31] = Efflux ratio of permeability from basolateral to apical side over apical to basolateral side in human Caco2 cells; type: ADME, cell-based; conditions: Caco-2
# MDA-MB-231 [32] = assay: Cell cycle arrest in human triple-negative MDA-MB-231 cells assessed as accumulation at G0/G1 phase at 8.5 uM after 12 hrs by propidium iodide staining-based flow cytometry (reference value: 48.36%); type: functional
# MDA-MB-231 [33] = assay: Cell cycle arrest in human triple-negative MDA-MB-231 cells assessed as accumulation at G2/M phase at 8.5 uM after 12 hrs by propidium iodide staining-based flow cytometry (reference value: 20.40%); type: functional
# MDA-MB-231 [34] = assay: Cell cycle arrest in human triple-negative MDA-MB-231 cells assessed as accumulation at S phase at 8.5 uM after 12 hrs by propidium iodide staining-based flow cytometry (reference value: 31.23%); type: functional
# MDA-MB-231 [35] = assay: Induction of DNA fragmentation in human triple-negative MDA-MB-231 cells at 8.5 uM by propidium iodide staining-based flow cytometry; type: functional, cell-based; conditions: TDE = time-dependent effect
# MDA-MB-231 [36] = assay: Induction of apoptosis in human triple-negative MDA-MB-231 cells assessed as cell shrinkage at 16 uM after 6 to 48 hrs by microscopic analysis; type: functional, cell-based
# MDA-MB-231 [37] = assay: Induction of apoptosis in human triple-negative MDA-MB-231 cells assessed as cell detachment at 16 uM after 6 to 48 hrs by microscopic analysis; type: functional, cell-based
# MDA-MB-231 [38] = assay: Induction of apoptosis in human triple-negative MDA-MB-231 cells assessed as cell death at 16 uM after 6 to 48 hrs by microscopic analysis; type: functional, cell-based
# [39] = Permeability of the compound at pH 7.4 assessed as drug retention by PAMPA assay; type: physicochemical
# MDA-MB-231 [40] = assay: Cell cycle arrest in human triple-negative MDA-MB-231 cells assessed as accumulation at G0/G1 phase at 2.5 uM after 12 hrs by propidium iodide staining-based flow cytometry (reference value: 48.36%); type: functional
# MDA-MB-231 [41] = assay: Cell cycle arrest in human triple-negative MDA-MB-231 cells assessed as accumulation at G2/M phase at 2.5 uM after 12 hrs by propidium iodide staining-based flow cytometry (reference value: 20.40%); type: functional
# MDA-MB-231 [42] = assay: Cell cycle arrest in human triple-negative MDA-MB-231 cells assessed as accumulation at S phase at 2.5 uM after 12 hrs by propidium iodide staining-based flow cytometry (reference value: 31.23%); type: functional
# MDA-MB-231 [43] = assay: Induction of apoptosis in human triple-negative MDA-MB-231 cells at 2.5 uM after 6 to 48 hrs by microscopic analysis; type: functional, cell-based
# MDA-MB-231 [44] = assay: Antiproliferative activity against human triple-negative MDA-MB-231 cells at <= 50 uM after 72 hrs by CellTiter-Glo assay; type: functional, cell-based
# HEK293 = assay: Cytotoxicity against HEK293 cells at <= 50 uM after 72 hrs by CellTiter-Glo assay; type: cell-based; conditions: human, hek293, 72 h
# HepG2 = assay: Cytotoxicity against human HepG2 cells at <= 50 uM after 72 hrs by CellTiter-Glo assay; type: cell-based; conditions: hepg2, 72 h
# MDA-MB-231 [45] = assay: Antiproliferative activity against human triple-negative MDA-MB-231 cells at 29 uM after 72 hrs by CellTiter-Glo assay; type: functional, cell-based
# MDA-MB-231 [46] = assay: Cell cycle arrest in human triple-negative MDA-MB-231 cells assessed as accumulation at G0/G1 phase at 28.5 uM after 12 hrs by propidium iodide staining-based flow cytometry (reference value: 48.36%); type: functional
# MDA-MB-231 [47] = assay: Cell cycle arrest in human triple-negative MDA-MB-231 cells assessed as accumulation at G2/M phase at 28.5 uM after 12 hrs by propidium iodide staining-based flow cytometry (reference value: 20.40%); type: functional
# MDA-MB-231 [48] = assay: Cell cycle arrest in human triple-negative MDA-MB-231 cells assessed as accumulation at S phase at 28.5 uM after 12 hrs by propidium iodide staining-based flow cytometry (reference value: 31.23%); type: functional
compound,measurement,setting,value
CC(C)c1ccc2c(c1)CC[C@H]1[C@](C)(CNS(=O)(=O)c3ccc(C=O)cc3)CCC[C@]21C,Activity,MDA-MB-231 [1],Active
same,Activity,Homo sapiens,Active
same,Activity,MCF7 [2],inactive
same,Activity,MDA-MB-231 [3],63.41%
same,Activity,MDA-MB-231 [4],16.89%
same,Activity,MDA-MB-231 [5],19.7%
same,Activity,MDA-MB-231 [6],Active
same,Activity,MDA-MB-231 [7],0.2%
same,Activity,MDA-MB-231 [8],6%
same,Activity,MDA-MB-231 [9],90.4%
same,Activity,MDA-MB-231 [10],3.4%
same,Activity,MDA-MB-231 [11],tde
same,Activity,MDA-MB-231 [12],Active
same,Activity,MDA-MB-231 [13],Active
same,Activity,MDA-MB-231 [14],Active
same,Activity,MDA-MB-231 [15],Active
same,Activity,MDA-MB-231 [16],Active
CC(C)c1ccc2c(c1)CC[C@H]1[C@](C)(CNS(=O)(=O)c3c(F)c(F)c(F)c(F)c3F)CCC[C@]21C,EC50,MDA-MB-231 [17],9 µM
same,Activity,MDA-MB-231 [18],Active
same,Activity,MCF7 [19],inactive
same,half-life,[20],0.93 h
same,half-life,[21],0.51 h
same,CLint scaled,[22],22.3 mL/min/kg
same,CLint scaled,[23],112 mL/min/kg
same,fraction unbound,[24],0.052
same,fraction unbound,[25],0.007
same,half-life,[26],6.76 h
same,half-life,[27],37.7 h
same,Papp,[28],62.5 ×10⁻⁶ cm/s
same,Papp A→B,[29],1.96 ×10⁻⁶ cm/s
same,Papp B→A,[30],1.57 ×10⁻⁶ cm/s
same,efflux ratio,[31],0.8
same,Activity,MDA-MB-231 [32],61.26%
same,Activity,MDA-MB-231 [33],18.37%
same,Activity,MDA-MB-231 [34],20.37%
same,Activity,MDA-MB-231 [35],tde
same,Activity,MDA-MB-231 [7],0.5%
same,Activity,MDA-MB-231 [8],16.7%
same,Activity,MDA-MB-231 [9],61.5%
same,Activity,MDA-MB-231 [10],21.3%
same,Activity,MDA-MB-231 [11],tde
same,Activity,MDA-MB-231 [12],Active
same,Activity,MDA-MB-231 [13],Active
same,Activity,MDA-MB-231 [14],Active
same,Activity,MDA-MB-231 [15],Active
same,Activity,MDA-MB-231 [16],Active
same,Activity,MDA-MB-231 [36],Active
same,Activity,MDA-MB-231 [37],Active
same,Activity,MDA-MB-231 [38],Active
same,permeability,[39],60.4%
CN[C@@H]1C[C@H]2O[C@@](C)([C@@H]1OC)n1c3ccccc3c3c4c(c5c6ccccc6n2c5c31)C(=O)NC4 [STAUROSPORINE],Activity,MDA-MB-231 [40],43.5%
same,Activity,MDA-MB-231 [41],23.28%
same,Activity,MDA-MB-231 [42],33.22%
same,Activity,MDA-MB-231 [7],0.5%
same,Activity,MDA-MB-231 [9],55.7%
same,Activity,MDA-MB-231 [10],25%
same,Activity,MDA-MB-231 [43],inactive
CC(C)c1cc2c(cc1O)[C@@]1(C)CCCC(C)(C)[C@@H]1CC2 [FERRUGINOL],Activity,MDA-MB-231 [44],Active
same,Activity,HEK293,Non-toxic
same,Activity,HepG2,Non-toxic
same,Activity,MDA-MB-231 [45],Active
same,Activity,MDA-MB-231 [46],50.76%
same,Activity,MDA-MB-231 [47],19.54%
same,Activity,MDA-MB-231 [48],29.7%
same,Activity,MDA-MB-231 [7],0.2%
same,Activity,MDA-MB-231 [8],9.6%
same,Activity,MDA-MB-231 [9],85.8%
same,Activity,MDA-MB-231 [10],4.4%
same,Activity,MDA-MB-231 [11],tde
same,Activity,MDA-MB-231 [12],Active
same,Activity,MDA-MB-231 [14],inactive
same,Activity,MDA-MB-231 [16],Active
